Data as given in ChEMBL document CHEMBL1122517, “2-Phenylindoles. Relationship between structure, estrogen receptor affinity, and mammary tumor inhibiting activity in the rat” (1984).

Key:
[1] = biological target: Estrogen receptor (Bos taurus) (UniProt Q9XSB5+P49884); experiment: Relative binding affinity for the calf uterine estrogen receptor measured as the ratio of molar concentration of 17-beta-estradiol (E2) and inhibitor required to decrease the amount of bound [3H]E2 by 50%; type: protein assay
How it was run: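 Competitive binding in calf uterine cytosol with 5×10^-9 M [3H]estradiol, 18 h at 4 °C, Tris/EDTA buffer (0.01 M, pH 7.5). Unbound ligand was removed with dextran-coated charcoal (90 min, 4 °C) and supernatant radioactivity counted. Six competitor concentrations gave 10–90% bound. From semilog plots, RBA = ratio of molar concentrations of estradiol to compound giving 50% decrease in binding, ×100.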

[2] = biological target: T1, Estrogen receptor (Mus musculus) (UniProt O08537+P19785); experiment: Uterotrophic activity in mice as uterus dry weight (mg)/body weight (g) *100 at 1 ug dose; type: functional, tissue-based
T1 sequence (O08537 whole entry, looked up): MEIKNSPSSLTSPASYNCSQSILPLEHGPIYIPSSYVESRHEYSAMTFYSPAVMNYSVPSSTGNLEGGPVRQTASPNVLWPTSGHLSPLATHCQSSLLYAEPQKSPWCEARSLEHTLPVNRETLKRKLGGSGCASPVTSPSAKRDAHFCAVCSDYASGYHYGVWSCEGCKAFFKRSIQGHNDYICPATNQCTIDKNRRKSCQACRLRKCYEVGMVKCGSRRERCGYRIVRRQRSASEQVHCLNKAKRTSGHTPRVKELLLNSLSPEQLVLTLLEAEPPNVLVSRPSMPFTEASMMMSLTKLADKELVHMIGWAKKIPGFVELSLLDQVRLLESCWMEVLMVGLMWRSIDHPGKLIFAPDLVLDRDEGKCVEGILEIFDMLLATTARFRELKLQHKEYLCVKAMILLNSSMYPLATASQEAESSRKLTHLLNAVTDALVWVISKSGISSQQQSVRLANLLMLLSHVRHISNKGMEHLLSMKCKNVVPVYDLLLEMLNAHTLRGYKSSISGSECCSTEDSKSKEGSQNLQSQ
T1 sequence (P19785 whole entry, looked up): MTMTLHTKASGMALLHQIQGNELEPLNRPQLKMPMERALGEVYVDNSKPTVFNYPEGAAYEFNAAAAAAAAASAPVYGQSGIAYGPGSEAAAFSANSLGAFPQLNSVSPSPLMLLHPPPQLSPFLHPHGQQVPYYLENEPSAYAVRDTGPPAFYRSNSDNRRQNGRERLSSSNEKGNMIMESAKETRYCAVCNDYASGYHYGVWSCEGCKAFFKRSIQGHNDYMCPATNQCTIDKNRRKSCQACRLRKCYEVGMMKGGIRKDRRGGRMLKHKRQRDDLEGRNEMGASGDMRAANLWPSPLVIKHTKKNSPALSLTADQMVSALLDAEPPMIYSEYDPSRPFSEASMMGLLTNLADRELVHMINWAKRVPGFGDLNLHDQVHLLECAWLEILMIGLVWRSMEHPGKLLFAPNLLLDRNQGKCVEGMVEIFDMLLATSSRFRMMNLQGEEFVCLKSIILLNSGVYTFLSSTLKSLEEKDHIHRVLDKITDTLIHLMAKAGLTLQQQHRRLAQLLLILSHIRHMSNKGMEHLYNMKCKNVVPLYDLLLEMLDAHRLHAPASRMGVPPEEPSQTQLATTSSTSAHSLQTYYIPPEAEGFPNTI
How it was run: (§1)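 Immature 19-day-old female NMRI mice, groups of 10. Compound dose per animal in olive oil (50 µL) sc on 3 consecutive days. Mice were killed 24 h after the last injection. Uteri were Bouin-fixed 20 h, cleaned, washed with alcoholic LiCl, and dried at 100 °C for 24 h. Effect = uterine dry weight (mg)/body weight (g) ×100; mean ± SD.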

Rattus norvegicus [3] = organism: Rattus norvegicus; experiment: Percent progressive DMBA-induced mammary carcinoma tumors in rats at 0.5 mg dose; type: functional
How it was run: (§2)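 Female Sprague-Dawley rats, 50 days old, given a single 20 mg DMBA dose in 1 mL olive oil by gavage. Rats were palpated twice weekly from day 30, and those without tumors by day 70 were discarded. Rats were randomized once tumor area exceeded 140 mm². Drug dose was per kg in olive oil (1 mL/kg) sc, single dose Mon–Thu and double dose Fri. Tumor area (caliper, two perpendicular axes) and body weight were measured twice weekly.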

[4] = biological target: T1, Estrogen receptor (Mus musculus); experiment: Uterotrophic activity in mice as uterus dry weight (mg)/body weight (g) *100 at 125 ug dose; type: functional, tissue-based; how it was run: as §1
Rattus norvegicus [5] = organism: Rattus norvegicus; experiment: Formation of new DMBA-induced mammary carcinoma tumors in rats at 0.5 mg dose; type: functional
How it was run: (§3)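 DMBA-induced tumors in Sprague-Dawley rats, entered when tumor area exceeded 140 mm². Dose per kg was given sc in olive oil, daily Monday to Thursday with a double dose Friday. Tumors were measured by calipers twice weekly. Tumor number was counted at the start of the test. Complete remission meant the tumor was no longer palpable. Partial remission meant reduction to ≤50% of initial size. New tumor appearance was recorded.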

Rattus norvegicus [6] = organism: Rattus norvegicus; experiment: Number of DMBA-induced mammary carcinoma tumors in rats at 0.5 mg dose; type: functional; how it was run: as §3
Rattus norvegicus [7] = organism: Rattus norvegicus; experiment: Partial remission (%) of DMBA-induced mammary carcinoma tumors in rats at 2 mg dose; type: functional; how it was run: as §2
[8] = biological target: T1, Estrogen receptor (Mus musculus); experiment: Uterotrophic activity in mice as uterus dry weight (mg)/body weight (g) *100 at 5 ug dose; type: functional, tissue-based; how it was run: as §1
Rattus norvegicus [9] = organism: Rattus norvegicus; experiment: Complete remission (%) of DMBA-induced mammary carcinoma tumors in rats at 2 mg dose; type: functional; how it was run: as §3
Rattus norvegicus [10] = organism: Rattus norvegicus; experiment: Number of DMBA-induced mammary carcinoma tumors in rats at 2 mg dose; type: functional; how it was run: as §3
[11] = biological target: T1, Estrogen receptor (Mus musculus); experiment: Uterotrophic activity in mice as uterus dry weight (mg)/body weight (g) *100 at 25 ug dose; type: functional, tissue-based; how it was run: as §1
Rattus norvegicus [12] = organism: Rattus norvegicus; experiment: Percent unchanged DMBA-induced mammary carcinoma tumors in rats at 0.5 mg dose; type: functional; how it was run: as §2
[13] = biological target: T1, Estrogen receptor (Mus musculus); experiment: Uterotrophic activity in mice as uterus dry weight (mg)/body weight (g) *100 at 0.2 ug dose; type: functional, tissue-based; how it was run: as §1
Rattus norvegicus [14] = organism: Rattus norvegicus; experiment: Percent progressive DMBA-induced mammary carcinoma tumors in rats at 2 mg dose; type: functional; how it was run: as §2
Rattus norvegicus [15] = organism: Rattus norvegicus; experiment: Percent unchanged DMBA-induced mammary carcinoma tumors in rats at 2 mg dose; type: functional; how it was run: as §2
Rattus norvegicus [16] = organism: Rattus norvegicus; experiment: Change in DMBA-induced mammary carcinoma tumor area in rats at 0.5 mg dose; -100-346; type: functional
How it was run: (§4)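 Female Sprague-Dawley rats got one 20 mg DMBA dose by gavage at 50 days old and were palpated twice weekly from day 30. Rats were randomized once tumor area exceeded 140 mm². Dose (per kg) was given sc in olive oil, once daily Monday to Thursday and doubled on Friday. Tumor area was taken from caliper measurements of two perpendicular axes, twice weekly. Change per animal is given as median % and range.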

Rattus norvegicus [17] = organism: Rattus norvegicus; experiment: Formation of new DMBA-induced mammary carcinoma tumors in rats at 2 mg dose; type: functional; how it was run: as §3
Rattus norvegicus [18] = organism: Rattus norvegicus; experiment: Change in DMBA-induced mammary carcinoma tumor area in rats at 2.0 mg dose; type: functional; how it was run: as §4
Rattus norvegicus [19] = organism: Rattus norvegicus; experiment: Change in body weight of DMBA-induced mammary carcinoma tumor bearing rats at 0.5 mg dose; type: functional
How it was run: (§5)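 DMBA-induced tumor-bearing Sprague-Dawley rats (20 mg DMBA by gavage at 50 days old), randomized when tumor area exceeded 140 mm². Dose per kg was given sc in olive oil, single dose daily Monday to Thursday, double dose Friday. Body weight was measured twice weekly. Read-out was % change in body weight.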

Rattus norvegicus [20] = organism: Rattus norvegicus; experiment: Change in DMBA-induced mammary carcinoma tumor area in rats at 0.5 mg dose; type: functional; how it was run: as §4
Rattus norvegicus [21] = organism: Rattus norvegicus; experiment: Change in body weight of DMBA-induced mammary carcinoma tumor bearing rats at 2 mg dose; type: functional; how it was run: as §5
Rattus norvegicus [22] = organism: Rattus norvegicus; experiment: Complete remission (%) of DMBA-induced mammary carcinoma tumors in rats at 0.5 mg dose; type: functional; how it was run: as §3
Rattus norvegicus [23] = organism: Rattus norvegicus; experiment: Partial remission (%) of DMBA-induced mammary carcinoma tumors in rats at 0.5 mg dose; type: functional; how it was run: as §3
[24] = biological target: T1, Estrogen receptor (Mus musculus); experiment: Anti-uterotrophic activity in mice as uterus dry weight (mg)/body weight (g) *100 at 25 ug dose; type: functional, tissue-based
How it was run: (§6)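 Immature female NMRI mice, 19 days old, groups of 10, given sc injections on 3 consecutive days. Each injection held 0.4 μg estrone plus the indole dose per animal, in olive oil (50 μL). Killed 24 h after the last injection. Uteri were fixed in Bouin solution, washed, and dried 24 h at 100 °C. Read-out was uterine dry weight (mg)/body weight (g) × 100, mean ± SD.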

[25] = biological target: T1, Estrogen receptor (Mus musculus); experiment: Anti-uterotrophic activity in mice as uterus dry weight (mg)/body weight (g) *100 at 1 ug dose; type: functional, tissue-based; how it was run: as §6
[26] = biological target: T1, Estrogen receptor (Mus musculus); experiment: Percentage inhibition of uterotrophic activity at 1 ug dose; type: functional
How it was run: (§7)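 Antiuterotrophic test in immature 19-day-old female NMRI mice (n=10), dosed sc on 3 consecutive days with 0.4 µg estrone per animal per day plus compound in olive oil. Uterine dry weight/body weight ×100 was read 24 h after the last dose. Inhibition % = 100 − [(E_S,T − E_V)/(E_S − E_V)]×100.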

[27] = biological target: T1, Estrogen receptor (Mus musculus); experiment: Anti-uterotrophic activity in mice as uterus dry weight (mg)/body weight (g) *100 at 125 ug dose; type: functional, tissue-based; how it was run: as §6
[28] = biological target: T1, Estrogen receptor (Mus musculus); experiment: Percentage inhibition of uterotrophic activity at 25 ug dose; type: functional; how it was run: as §7
[29] = biological target: T1, Estrogen receptor (Mus musculus); experiment: Percentage inhibition of uterotrophic activity at 5 ug dose; type: functional; how it was run: as §7
[30] = biological target: T1, Estrogen receptor (Mus musculus); experiment: Percentage inhibition of uterotrophic activity at 125 ug dose; type: functional; how it was run: as §7
[31] = biological target: T1, Estrogen receptor (Mus musculus); experiment: Anti-uterotrophic activity in mice as uterus dry weight (mg)/body weight (g) *100 at 5 ug dose; type: functional, tissue-based; how it was run: as §6

CCCn1c(-c2ccc(O)cc2)c(CC)c2ccc(O)cc21
RBA [1]: 19

Cc1c(-c2ccc(O)cc2)n(C(C)C)c2cc(O)ccc12
RBA [1]: 13

Cc1c(-c2cccc(O)c2)n(C)c2cc(O)ccc12
RBA [1]: 0.55

Cn1c(-c2ccc(O)cc2)cc2cc(O)ccc21
RBA [1]: 0.8

Cc1c(-c2cccc(O)c2)n(C)c2ccc(O)cc12
RBA [1]: 0.6

CCn1c(-c2ccc(OC(C)=O)cc2)c(C)c2ccc(OC(C)=O)cc21
Uterotrophic effect [2]: 31.6
Progressed tumors (Rattus norvegicus [3]): 9%
Uterotrophic effect [4]: 42.4
New tumors (Rattus norvegicus [5]): 6
No. of tumors (Rattus norvegicus [6]): 40
Partial remission (Rattus norvegicus [7]): 23%
Uterotrophic effect [8]: 41.5
Complete remission (Rattus norvegicus [9]): 70%
No. of tumors (Rattus norvegicus [10]): 34
Uterotrophic effect [11]: 44.8
Static tumors (Rattus norvegicus [12]): 15%
Uterotrophic effect [13]: 20.8
Progressed tumors (Rattus norvegicus [14]): 5%
Static tumors (Rattus norvegicus [15]): 2%
Change of tumor area (Rattus norvegicus [16]): -100%
New tumors (Rattus norvegicus [17]): 6
Change of tumor area (Rattus norvegicus [18]): -96%
Change of body weight (Rattus norvegicus [19]): -15%
Change of tumor area (Rattus norvegicus [20]): -74%
Change of body weight (Rattus norvegicus [21]): -13%
Complete remission (Rattus norvegicus [22]): 65%
Partial remission (Rattus norvegicus [23]): 11%

Cn1c(-c2ccc(O)cc2)cc2ccc(O)cc21
RBA [1]: 3.8

Oc1ccc(-c2cc3cc(O)ccc3[nH]2)cc1
RBA [1]: 0.01

CC(=O)Oc1ccc(-c2c(C)c3ccc(OC(C)=O)cc3n2C)cc1
Uterotrophic effect [2]: 18.6
Anti-uterotrophic effect [24]: 34.3
Anti-uterotrophic effect [25]: 32.3
Uterotrophic effect [8]: 21.4
inhibition [26]: 31%
Uterotrophic effect [11]: 24.2
Uterotrophic effect [13]: 18.2
Anti-uterotrophic effect [27]: 31.7
inhibition [28]: 23%
inhibition [29]: 7%
inhibition [30]: 33%
Anti-uterotrophic effect [31]: 38.2

Cc1c(-c2ccc(O)cc2)n(C)c2ccc(O)cc12
RBA [1]: 4.6
